# Results pooled from the literature.
# Lines come from different studies, so protocols differ.
# Target: Dual specificity mitogen-activated protein kinase kinase 4 (MAP2K4, Homo sapiens, UniProt P45985)
# One construct used (P45985 1-399): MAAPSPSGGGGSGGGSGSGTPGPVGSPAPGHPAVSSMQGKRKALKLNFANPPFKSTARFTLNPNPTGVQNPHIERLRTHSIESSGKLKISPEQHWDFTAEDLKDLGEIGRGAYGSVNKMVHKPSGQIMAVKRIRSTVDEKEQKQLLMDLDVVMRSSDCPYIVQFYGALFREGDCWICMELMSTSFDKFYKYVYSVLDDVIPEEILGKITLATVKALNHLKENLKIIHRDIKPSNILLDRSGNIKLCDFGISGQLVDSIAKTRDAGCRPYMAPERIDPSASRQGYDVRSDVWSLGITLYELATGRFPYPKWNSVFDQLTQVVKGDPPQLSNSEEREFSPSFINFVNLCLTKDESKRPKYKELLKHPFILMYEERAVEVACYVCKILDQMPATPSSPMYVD
SMILES,test,setting,remaining binding [%]
CS(=O)(=O)NCC[C@H](NC(=O)c1cncc2c1cnn2-c1ccc(F)cc1)c1ccnc(S(C)(=O)=O)c1,"cell-free assay, competition with immobilised ligand",1 µM,100
N[C@@H]1CCN(c2nccc(-c3cnn4ncccc34)n2)C1,binding,1 µM,99
O=C(NCCCN1CCOCC1)c1ccc(Nc2ncc(Cl)c(-c3ccc(Cl)s3)n2)cc1,"binding, competition with immobilised ligand",1 µM,56
CCN1CCN(Cc2ccc(C(=O)Nc3ccc(C)c(Oc4ccc5c(c4)CC(=O)N5)c3)cc2C(F)(F)F)CC1,"binding, competition with immobilised ligand",1 µM,100
Cc1cnn2ncc(-c3ccnc(N(C)C)n3)c2c1,binding,1 µM,100
COc1cnc(Nc2cccc(S(N)(=O)=O)c2)nc1N1CCN(c2ccccc2)CC1,"binding, competition with immobilised ligand",1 µM,99
CC1CCCN1c1nccc(-c2cnn3ncccc23)n1 (stereo not drawn),binding,1 µM,100
Nc1ncc2c(n1)-c1c([nH]c3ccc(C#CC4CC4)cc13)CCCC2,"binding, competition with immobilised ligand",1 µM,24
CS(=O)(=O)N1CCCC(NC(=O)[C@H](CCC2CCCCC2)NC(=O)c2ccc(CNC(=O)c3cnc4ccccn34)cc2)C1 (stereo partly drawn),"cell-free assay, competition with immobilised ligand",0.1 µM,100
CNC(=O)[C@@H]1CC[C@@H](n2c(-c3ccc4cnccc4c3)nc3ccc(C(=O)NCc4cccc(C(N)=O)c4)cc32)C1,"binding, competition with immobilised ligand",1 µM,100
F[C@@H]1CCN(c2nccc(-c3cnn4ncccc34)n2)C1,binding,1 µM,100
Cn1cc(Cl)c2c(Oc3c(F)cc(Nc4cc(Cl)nc(N)n4)cc3F)ccnc21,"cell-free assay, competition with immobilised ligand",0.1 µM,80
O=C(Nc1c[nH]nc1C(=O)NC1CCNCC1)c1cc(F)cc(F)c1,"binding, competition with immobilised ligand",1 µM,94
CN(c1nccc(-c2cnn3ncccc23)n1)C1CC1,binding,1 µM,100
C[C@@H](c1ccc(-n2cnc3c(N)ncnc32)cc1)N1CCc2nn(C)c(Cc3ccccc3)c2C1=O,"binding, competition with immobilised ligand",0.1 µM,57
CO[C@H]1CC[C@H](CNc2ccc(S(=O)(=O)NC(=O)c3ccc(N4CCN(CC5=C(c6ccc(Cl)cc6)CC(C)(C)CC5)CC4)cc3Oc3cnc4[nH]ccc4c3)cc2[N+](=O)[O-])CC1,"cell-free assay, competition with immobilised ligand",1 µM,98
C[C@@H]1CCN(c2nccc(-c3cnn4ncccc34)n2)C1,binding,1 µM,69
Cc1nc(C2CCN(C(=O)c3ccc(OC(F)(F)F)cc3N)CC2)c2ncc(N3CCN(C)CC3)cc2n1,"cell-free assay, competition with immobilised ligand",1 µM,100
O=C(c1ccc(Nc2ncc(Cl)c(-c3cc4ccccc4s3)n2)cc1)N1CCC(N2CCCC2)CC1,"binding, competition with immobilised ligand",1 µM,69
CC1=C(C#N)C(c2ccc3c(c2)c(NC(=O)c2ccccc2C)nn3C)C(C#N)=C(C)N1,"cell-free assay, competition with immobilised ligand",1 µM,79
C=CC(=O)N1CCC(C(=O)NCC(=O)N2CCN(c3nc(-c4cnc(N)nc4C(F)F)nc(N4CCOCC4)n3)CC2)CC1,"binding, competition with immobilised ligand",1 µM,100
